Measured values gathered from unrelated publications.
Target: 5'-AMP-activated protein kinase catalytic subunit alpha-1 (PRKAA1, Homo sapiens, UniProt Q13131)
Technique: competition with immobilised ligand

SMILES	assay	setting	remaining binding [%]
O=C(NC[C@@H]1[C@H]2CN(C(=O)OCc3cc(C(F)(F)F)cc(C(F)(F)F)c3)C[C@@H]12)c1ccc2[nH]nnc2c1	cell-free assay	1 µM	100
c1cnn2ncc(-c3ccnc(N4CCC45COC5)n3)c2c1	binding	1 µM	92
O=C(c1ccc(Nc2ncc(Cl)c(-c3ccc(Cl)s3)n2)cc1)N1CCC(N2CCCC2)CC1	binding	1 µM	8.1
N[C@H]1CCN(c2nccc(-c3cnn4ncccc34)n2)C1	binding	1 µM	100
O=C(NCCCN1CCOCC1)c1ccc(Nc2nccc(-c3cc4ccccc4s3)n2)cc1	binding	1 µM	42
C[C@H](NC(=O)c1cnc2n1[C@](C)(Cc1ccc(C#N)cc1)C(=O)N2c1cc(Cl)c(F)c(Cl)c1)C(=O)NC1(c2ccccn2)CC1	cell-free assay	1 µM	100
COc1cnc(Nc2cccc(S(N)(=O)=O)c2)nc1N1CCN(c2ccccc2)CC1	binding	1 µM	100
Cc1c(NC(=O)c2cc(C(N)=O)nc3cc(F)ccc23)c(C(F)(F)F)nn1Cc1ccc(C(C)(C)C)cc1	cell-free assay	1 µM	100
Cc1cnn2ncc(-c3ccnc(N(C)C)n3)c2c1	binding	1 µM	93
CS(=O)(=O)c1cc(C2(NC(=O)c3cncc4c3cnn4-c3ccc(F)cc3)CC2)ccn1	cell-free assay	1 µM	99
C[C@@H]1CCN(c2nccc(-c3cnn4ncccc34)n2)C1	binding	1 µM	99
O=C(NCC1CCOCC1)c1n[nH]cc1NC(=O)c1c(F)cccc1F	binding	1 µM	93
O=C(c1ccc(Nc2ncc(Cl)c(-c3cc4ccccc4s3)n2)cc1)N1CCC(N2CCCC2)CC1	binding	1 µM	5.7
CNC(=O)[C@@H]1CC[C@@H](n2c(-c3ccc4cnccc4c3)nc3ccc(C(=O)NCc4cccc(C(N)=O)c4)cc32)C1	binding	1 µM	84
C=CC(=O)N1CCC(C(=O)NCC(=O)N2CCN(c3nc(-c4cnc(N)nc4C(F)F)nc(N4CCOCC4)n3)CC2)CC1	binding	1 µM	97
C[C@@H](c1ccc(-n2cnc3c(N)ncnc32)cc1)N1CCc2nn(C)c(Cc3ccccc3)c2C1=O	binding	0.1 µM	95
CS(=O)(=O)NCC[C@H](NC(=O)c1cncc2c1cnn2-c1ccc(F)cc1)c1ccnc(S(C)(=O)=O)c1	cell-free assay	1 µM	100
CN(C)c1ncc(F)c(-c2cnn3ncccc23)n1	binding	1 µM	48
Nc1ncc2c(n1)-c1c([nH]c3ccc(C#CC4CC4)cc13)CCCC2	binding	1 µM	97
CC(=O)N1CCC(c2ccc(C(=O)NC3=NCCN3)cc2C(F)(F)F)CC1	cell-free assay	1 µM	100
CN(C)c1nccc(-c2cnn3ncccc23)n1	binding	1 µM	100
